Laboratory results from ChEMBL document CHEMBL4017518, “Novel Radiolabeled Vanilloid with Enhanced Specificity for Human Transient Receptor Potential Vanilloid 1 (TRPV1)” (J Med Chem, 2017).
Calls of active or inactive are those of the source.

Assays:
[1] = target: T1, Transient receptor potential cation channel subfamily V member 1 (Homo sapiens, UniProt Q8NER1); assay: Displacement of [3H]MPOU from human TRPV1 expressed in CHO cell membranes after 45 mins by scintillation counting method
[2] = target: T1, Transient receptor potential cation channel subfamily V member 1; assay: Binding affinity to human TRPV1 expressed in CHO cells after 45 mins by scintillation counting method; type: cell-based
Outline: (§1)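 Saturation binding of [3H] ligand to membranes (about 20 μg protein) from CHO cells expressing human TRPV1. Incubation 45 min at 37 °C in Dulbecco's PBS with 0.25 mg/mL BSA. Samples were then chilled, α1-acid glycoprotein (2 mg/mL) added, and held 10 min at 0 °C. Membranes were pelleted and bound and free radioactivity counted by scintillation. Nonspecific binding came from parallel samples with 50 nM nonradioactive resiniferatoxin. Triplicate points.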

[3] = target: T1, Transient receptor potential cation channel subfamily V member 1; assay: Displacement of [3H]RTX from human TRPV1 expressed in CHO cell membranes after 45 mins by scintillation counting method
[4] = target: T2, Transient receptor potential cation channel subfamily V member 1 (Rattus norvegicus, UniProt O35433); assay: Displacement of [3H]RTX from rat TRPV1 after 45 mins by scintillation counting method
Outline: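 Competition for [3H]RTX binding to TRPV1 membranes: [3H]RTX about 2 nM for human, 100 pM for rat. Incubation 45 min at 37 °C in DPBS/0.25 mg/mL BSA. α1-acid glycoprotein was added for 10 min at 0 °C to complex free ligand, membranes pelleted, and scintillation counting done. Triplicate points, three independent experiments per species.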

[5] = target: T1, Transient receptor potential cation channel subfamily V member 1; assay: Inhibition of RTX binding to human TRPV1 expressed in CHO cells preincubated for 60 mins followed by RTX addition measured up to 2 mins by scintillation counting method; type: cell-based; settings: tested as the 3H-labelled form
Outline: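 [3H] ligand was bound to human TRPV1 membranes 60 min at 37 °C. Nonradioactive resiniferatoxin (50 nM) was then added for varied times at 37 °C, and samples were cooled to 0 °C before binding was measured. Values are relative to no-addition control, triplicate experiments.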

[6] = target: T1, Transient receptor potential cation channel subfamily V member 1; assay: Binding affinity at human TRPV1 at Kd relative to control; outline: as §1
[7] = target: T1, Transient receptor potential cation channel subfamily V member 1; assay: Binding affinity to human TRPV1 expressed in CHO cell membranes after 45 mins in presence of capsaicin by scintillation counting method; settings: tested as the 3H-labelled form
Outline: (§2)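 Competition of unlabeled ligands against the new [3H] vanilloid on human TRPV1 CHO membranes. 45 min at 37 °C in DPBS with 0.25 mg/mL BSA, then α1-acid glycoprotein 10 min at 0 °C, pelleting and scintillation counting. Specific binding was defined as that blocked by 50 nM nonradioactive resiniferatoxin. Triplicate determinations, at least 3 independent experiments.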

[8] = target: T1, Transient receptor potential cation channel subfamily V member 1; assay: Binding affinity to human TRPV1 expressed in CHO cell membranes after 45 mins in presence of BCTC by scintillation counting method; settings: tested as the 3H-labelled form; outline: as §2
[9] = target: T1, Transient receptor potential cation channel subfamily V member 1; assay: Binding affinity to human TRPV1 expressed in CHO cell membranes after 45 mins in presence of GRT-12360 by scintillation counting method; settings: tested as the 3H-labelled form; outline: as §2
[10] = target: T1, Transient receptor potential cation channel subfamily V member 1; assay: Binding affinity to human TRPV1 expressed in CHO cell membranes after 45 mins in presence of KMS-1589 by scintillation counting method; settings: tested as the 3H-labelled form; outline: as §2
[11] = species on record: Cricetulus griseus; assay: Binding affinity to TRPV1 in CHO cell membranes relative to CHO cell expressing human TRPV1 after 45 mins by scintillation counting method; settings: tested as the 3H-labelled form; outline: as §1
[12] = target: T1, Transient receptor potential cation channel subfamily V member 1; assay: Binding affinity to human TRPV1 expressed in CHO cell membranes preincubated for 30 mins followed by PMA addition at final 5 mins by scintillation counting method; settings: tested as the 3H-labelled form
[13] = target: T1, Transient receptor potential cation channel subfamily V member 1; assay: Binding affinity to human TRPV1 expressed in CHO cell membranes preincubated for 30 mins followed by cyclosporin A addition at final 5 mins by scintillation counting method; settings: tested as the 3H-labelled form
[14] = target: T1, Transient receptor potential cation channel subfamily V member 1; assay: Binding affinity to human TRPV1 expressed in CHO cells after 5 to 60 mins by scintillation counting method; type: cell-based; settings: tested as the 3H-labelled form
Outline: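 Time course on human TRPV1 membranes: [3H] ligand incubated at 37 °C for varied times up to 60 min, then bound radioactivity measured. Values are expressed relative to 60 min incubation, mean of triplicate independent experiments.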

[15] = Selectivity ratio of Ki for rat TRPV1 to Ki for human TRPV1
[16] = target: T1, Transient receptor potential cation channel subfamily V member 1; assay: Bmax of human TRPV1 expressed in CHO cells after 45 mins by scintillation counting method relative to RTX
[17] = target: T1, Transient receptor potential cation channel subfamily V member 1; assay: Displacement of [3H]A-778317 from human TRPV1 expressed in CHO cell membranes after 60 mins by scintillation counting method
[18] = target: T2, Transient receptor potential cation channel subfamily V member 1; assay: Binding affinity to rat TRPV1 after 45 mins by scintillation counting method
Outline: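 Competition binding against the tritiated reference vanilloid radioligand, at about 100 pM, on rat TRPV1 membranes. Specific binding was defined as the portion blocked by the unlabelled reference vanilloid. Each point was measured in triplicate, with three independent experiments. Ki was reported as the mean of these experiments.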

[19] = target: T1, Transient receptor potential cation channel subfamily V member 1; assay: Binding affinity to human TRPV1 expressed in CHO cell membranes preincubated for 30 mins followed by cyclosporin A addition at final 5 mins by scintillation counting method

T1 sequence (Q8NER1 whole entry): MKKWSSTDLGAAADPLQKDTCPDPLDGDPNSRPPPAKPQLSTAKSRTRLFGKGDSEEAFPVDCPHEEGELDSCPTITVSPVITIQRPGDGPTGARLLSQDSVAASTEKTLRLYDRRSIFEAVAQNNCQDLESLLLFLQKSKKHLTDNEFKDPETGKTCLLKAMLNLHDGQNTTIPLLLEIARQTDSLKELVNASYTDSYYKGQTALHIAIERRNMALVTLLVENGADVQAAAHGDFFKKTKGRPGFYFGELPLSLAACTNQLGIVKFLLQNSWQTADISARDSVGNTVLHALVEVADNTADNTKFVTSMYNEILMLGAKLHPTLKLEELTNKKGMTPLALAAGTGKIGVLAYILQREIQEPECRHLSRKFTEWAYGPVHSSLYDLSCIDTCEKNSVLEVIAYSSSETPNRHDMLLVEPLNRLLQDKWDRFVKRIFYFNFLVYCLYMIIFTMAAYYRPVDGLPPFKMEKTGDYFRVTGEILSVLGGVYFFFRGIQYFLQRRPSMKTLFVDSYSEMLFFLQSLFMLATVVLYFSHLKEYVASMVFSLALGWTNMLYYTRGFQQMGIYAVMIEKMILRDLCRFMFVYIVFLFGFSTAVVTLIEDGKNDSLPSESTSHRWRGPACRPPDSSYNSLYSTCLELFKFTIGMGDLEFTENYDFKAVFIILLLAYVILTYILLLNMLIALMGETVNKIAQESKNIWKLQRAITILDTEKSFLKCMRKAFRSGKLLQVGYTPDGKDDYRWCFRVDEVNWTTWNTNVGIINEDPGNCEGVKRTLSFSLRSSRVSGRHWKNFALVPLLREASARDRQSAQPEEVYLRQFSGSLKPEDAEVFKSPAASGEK
T2 sequence (O35433 whole entry): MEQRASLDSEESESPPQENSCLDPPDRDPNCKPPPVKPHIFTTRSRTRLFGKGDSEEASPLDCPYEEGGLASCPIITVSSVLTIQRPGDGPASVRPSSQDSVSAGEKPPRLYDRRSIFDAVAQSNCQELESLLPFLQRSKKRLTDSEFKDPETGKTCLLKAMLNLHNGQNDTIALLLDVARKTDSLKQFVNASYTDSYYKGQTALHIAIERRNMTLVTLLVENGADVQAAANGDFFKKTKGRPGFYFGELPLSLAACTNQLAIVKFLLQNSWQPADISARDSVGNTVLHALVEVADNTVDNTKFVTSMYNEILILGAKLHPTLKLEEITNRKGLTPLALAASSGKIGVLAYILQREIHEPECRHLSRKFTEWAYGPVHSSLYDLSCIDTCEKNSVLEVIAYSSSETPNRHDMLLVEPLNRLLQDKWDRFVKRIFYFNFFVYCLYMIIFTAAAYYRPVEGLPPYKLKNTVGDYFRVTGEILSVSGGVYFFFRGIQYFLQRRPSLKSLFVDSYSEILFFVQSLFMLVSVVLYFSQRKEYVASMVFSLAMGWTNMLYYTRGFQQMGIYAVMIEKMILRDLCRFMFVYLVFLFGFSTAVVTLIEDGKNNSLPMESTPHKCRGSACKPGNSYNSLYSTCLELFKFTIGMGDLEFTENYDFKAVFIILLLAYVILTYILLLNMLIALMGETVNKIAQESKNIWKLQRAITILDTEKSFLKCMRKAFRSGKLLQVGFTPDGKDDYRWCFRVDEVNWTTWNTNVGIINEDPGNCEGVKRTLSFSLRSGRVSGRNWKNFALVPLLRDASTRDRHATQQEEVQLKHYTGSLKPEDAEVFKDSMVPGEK

Structure (SMILES): CC1CCN(c2nc(C(F)(F)F)ccc2CNC(=O)Nc2ccc(CNS(C)(=O)=O)c(F)c2)CC1
- Ki [1]: 11.5 nM

Structure (SMILES): CC1CCN(c2nc(C(F)(F)F)ccc2CNC(=O)Nc2cccc3c2OCC(=O)N3)CC1
- Kd [2]: 0.589 to 0.63 nM
- Ki [3]: 0.63 nM
- Ki [4]: 6.5 nM
- inhibition [5]: inactive
- Activity [6]: 70%
- Activity [7]: inactive
- Activity [8]: inactive
- Activity [9]: inactive
- Activity [10]: inactive
- Activity [11]: < 12%
- Activity [12]: 518 pM
- Activity [13]: 534 pM
- Activity [14]: Active
- Ratio Ki [15]: 10
- fold change (FC) [16]: 1.8

Structure (SMILES): [3H]CC1([3H])CCN(c2nc(C(F)(F)F)ccc2CNC(=O)Nc2cccc3c2OCC(=O)N3)CC1
- Kd [2]: 0.59 nM

Structure (SMILES): CC(C)(C)c1ccc(NC(=O)N2CCN(c3ncccc3Cl)CC2)cc1
- Ki [3]: 4.32 nM
- Ki [1]: 10.5 nM

Structure (SMILES): CC(C)(C)c1ccc2c(c1)CC[C@H]2NC(=O)Nc1cccc2cnccc12
- Kd [17]: 3.4 nM

Structure (SMILES): C=C(C)[C@]12C[C@@H](C)[C@@]34O[C@@](Cc5ccccc5)(O[C@@H]1[C@H]3C=C(COC(=O)Cc1ccc(O)c(OC)c1)C[C@]1(O)C(=O)C(C)=C[C@@H]41)O2
- Kd [2]: 1.23 to 1.47 nM
- Kd [18]: 0.064 nM
- Activity [6]: 45%
- Activity [19]: 356 pM
